Bioassay records: PubChem BioAssay, Johns Hopkins Ion Channel Center
An excerpt weighted towards active compounds, which were near 2.3% of everything screened.
TRPC6 activator = mouse TRPC6 channel activators, primary screen, cell-based, HEK293, membrane potential dye; Short transient receptor potential channel 6 (Mus musculus), Q61143; HEK293-TRPC6 membrane potential dye fluorescence; active compounds read high; B-score at 10 µM; 0.13% of 310,000 active; AID 2550, 2010;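 active = B-score of the integrated fluorescence ratio above library mean plus 3 SD, and starting fluorescence ratio within library mean plus 5 SD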;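 also: higher score means more depolarization so channel activation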
TRPC4 inh = inhibitors of mouse TRPC4 channel, primary screen, Fluo4 calcium, HEK293 TRPC4beta/mu-opioid cells; Short transient receptor potential channel 4 (Mus musculus), Q9QUQ5; DAMGO-evoked Fluo4 calcium flux; active compounds read low; B-score at 10 µM; 0.39% of 300,000 active; AID 2247, 2010;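 active = B-score over 3 SD under the library average, no early fluorescence shift, positive overall ratio signal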
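System: stable TRPC4beta/mu-opioid receptor HEK293 cells; Dosing: single-point compound dosing; Measured by: Fluo4 Ca2+ flux fluorescence; Read-out basis: per-well B score of integrated baseline-normalized Fluo4 ratio.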
TRPC4 potent = positive allosteric modulators of TRPC4, primary screen, cell-based, mouse TRPC4beta, HEK293 mu-opioid, Fluo-4 calcium; 0.42% of 310,000 active; DAMGO EC20, Fluo-4 Ca2+ flux; active compounds read high; Short transient receptor potential channel 4 (Mus musculus), Q9QUQ5; B-score at 10 µM;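 active = B-score of calcium response area above 5 SD of library B-scores, with initial fluorescence ratio within 5 SD of library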;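 also: B-score of integrated fluorescence ratio over time as area under calcium response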
TRPC6 inhibitor = mouse TRPC6 channel inhibitors, primary screen, cell-based, HEK293, membrane potential dye. Short transient receptor potential channel 6 (Mus musculus), Q61143. ACh-evoked depolarization; active compounds read low. B-score at 10 µM. 1.1% of 310,000 active;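 active = B-score under library mean minus 3 SD, initial fluorescence not abnormally high, positive integrated signal ratio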;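 also: B-score derived from integrated fluorescence ratio over the kinetic read; more negative B-score means stronger inhibition of depolarization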
TRPC4 act = activators of mouse TRPC4 channel, primary screen, Fluo4 calcium, HEK293 TRPC4beta/mu-opioid cells; B-score at 10 µM; Fluo4 calcium fluorescence; active compounds read high; 0.49% of 310,000 active;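 active = B-score above 5 SD of library B-scores, and initial fluorescence ratio not above library mean plus 5 SD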;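 also: positive B-score marks a calcium rise read as TRPC4 activation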
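Technique: kinetic Fluo4 calcium fluorescence; Test system: TRPC4beta and mu-opioid receptor HEK293 stable cells; Measure: B-scored integrated calcium fluorescence ratio; Benchmarks: low control buffer alone, high control maximal DAMGO; Schedule: 45 min room-temperature Fluo4 loading, 110 s read.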
TRPC4 sel inh 2 = second check of whether TRPC6 inhibitors also affect mouse TRPC4. shares compounds with TRPC6 inhibitor. HEK293 TRPC4/MOR, membrane potential dye fluorescence; channel activated by saturating DAMGO dose. inhibition, % at 10 µM. 42% of 920 active;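 active = compounds whose fluorescence signal differed from control wells by over 3 SD, either direction, in both duplicate plates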
TRPC4 spec = mouse TRPC4 modulation by TRPC6 hits, confirmation, selectivity assay for TRPC6 inhibitor project, cell-based, HEK293 TRPC4/mu-opioid, membrane potential dye; activity change, negative = inhibition, % at 10 µM; membrane potential fluorescence; 61% of 920 active; shares compounds with TRPC6 inhibitor;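 active = rise or fall in signal beyond 3 SD of buffer-only wells in both replicate plates, either sign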;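 also: integrated kinetic ratio of fluorescence range over baseline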
HEK293 MPD ctr 2-1 = nonspecific membrane potential effects, parental HEK293, confirmation, counter-screen for TRPC6 inhibitor project, cell-based, second counter screen | parental HEK293 membrane potential dye fluorescence; maximal acetylcholine challenge after compound addition | shares compounds with TRPC6 inhibitor | 31% of 920 active | signal change vs control, % at 10 µM;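 active = membrane potential signal moving either way by over 3 SD of the maximum-effect control, in both duplicate plates, meaning non-specific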
HEK293 MPD ctr-1 = membrane potential modulation in parental HEK293, confirmation, counter-screen for TRPC6 inhibitor project, cell-based; shares compounds with TRPC6 inhibitor; parental HEK293 membrane potential dye fluorescence; membrane potential signal change, % at 10 µM; 60% of 920 active;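 active = membrane potential signal shifting up or down by more than 3 SD of buffer-only wells, on both duplicate plates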
HEK293 MPD ctr-2 = parental HEK293 membrane potential modulation, confirmation, counter-screen for TRPC6 modulator project, cell-based; 51% of 2,400 active; membrane potential signal change, % at 10 µM; membrane potential dye fluorescence; shares compounds with TRPC6 inhibitor;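 active = membrane potential signal moves up or down beyond 5 SD from buffer-only wells, on both duplicate plates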
HEK293 MPD ctr 2-2 = second check of TRPC6 modulator effects in parental HEK293 cells; 14% of 2,400 active; shares compounds with TRPC6 inhibitor; AID 488926; membrane potential dye fluorescence; after compound, maximal acetylcholine stimulation; inhibition, % at 10 µM;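 active = membrane potential signal drops by more than 5 SD from the mean control signal, in both duplicate plates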;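 also: plate controls were acetylcholine ECmax control wells for no effect and buffer only wells for full effect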
TRPC4/MOR mod = TRPC4 modulation by TRPC6 hit compounds, confirmation, selectivity assay for TRPC6 modulator project, cell-based, HEK293 TRPC4/mu-opioid, membrane potential dye, mouse; shares compounds with TRPC6 inhibitor; membrane potential fluorescence; percent change from control (negative = decrease, positive = increase), % at 10 µM; 69% of 2,400 active;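 active = membrane potential signal moved up or down beyond 5 SD of buffer control wells, in both duplicate plates, actives on both sides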;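 also: plate controls were assay buffer wells for no effect and DAMGO maximal-effect wells for full effect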
TRPC4 ctr inh 2 = second selectivity test of TRPC6 modulators against mouse TRPC4; AID 488928; inhibition, % at 10 µM; HEK293 TRPC4/mu-opioid, membrane potential dye fluorescence; stimulated with maximal-effect DAMGO; shares compounds with TRPC6 inhibitor; 55% of 2,400 active;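 active = drop in membrane potential signal beyond 5 SD of the control wells in both duplicate plates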;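 also: TRPC4 counter screen for TRPC6 hits run under conditions tuned for TRPC6 not TRPC4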
TRPC6 inh conf = mouse TRPC6 channel inhibitors, confirmation, HEK293 cells, membrane potential dye, duplicate; shares compounds with TRPC6 inhibitor; ACh-evoked depolarization; inhibition, % at 10 µM; 43% of 3,300 active; AID 488960, 2010;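 active = fluorescence ratio falls more than 5 SD below the full-stimulation control mean, in both duplicate runs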;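 also: integrated fluorescence ratio of peak minus minimum over baseline after agonist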
TRPC6 act confirm = mouse TRPC6 channel activators, confirmation, HEK293 cells, membrane potential dye, duplicate | AID 488961, 2010 | activation, % at 10 µM | 11% of 2,800 active | shares compounds with TRPC6 inhibitor | HEK293-TRPC6 membrane potential dye fluorescence, FDSS;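 active = ratio signal rise beyond 5 SD above unstimulated control wells' mean, seen in both duplicate runs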;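 also: plate controls were buffer EC0 wells for no effect and acetylcholine ECmax response for full effect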
Numbers without * were called inactive; i = inactive; / = no result given.

SMILES	TRPC6 activator	TRPC4 inh	TRPC4 potent	TRPC6 inhibitor	TRPC4 act	HEK293 MPD ctr-2	HEK293 MPD ctr 2-2	TRPC4/MOR mod	TRPC4 ctr inh 2	TRPC6 inh conf	TRPC6 act confirm	others
Cc1onc(-c2c(F)cccc2Cl)c1C(=O)N=C(N)N1CCCC1	i	i	i	i	i	/	/	/	/	/	/
COc1ccc(C2/C(=C(\O)c3ccc4c(c3)OCCO4)C(=O)C(=O)N2Cc2cccnc2)cc1 (centres undefined)	i	i	i	i	i	/	/	/	/	/	/
Cc1ccc(-c2cc(C(=O)Nc3cc(C)on3)c3ccccc3n2)cc1	i	i	i	i	i	/	/	/	/	/	/
O=C(NC1CC1)C1CCN(C2CCN(C(=O)CCOc3ccccc3)CC2)CC1	30*	i	i	i	i	246%*	i	76%*	i	i	66%*
Cc1ccc(-c2c[n+]3c(n2-c2ccccc2)SCC3)cc1	i	i	i	-5.4*	i	i	i	-11%*	i	i	i
COc1cc(/C=C2\C(=O)ON=C2c2ccccc2)cc(Br)c1O	16*	i	i	i	i	906%*	i	74%*	i	i	148%*
O=C(NC(=S)Nc1ccccc1)c1ccc(Br)o1	i	i	i	i	i	/	/	/	/	/	/
CCOCCCn1cnc2c(c1=O)c1nc3ccccc3nc1n2-c1ccccc1	i	i	i	i	i	/	/	/	/	/	/
Cc1cc(N2CCCC2)nc2ccccc12	i	i	i	-8.2*	i	/	/	/	/	53%*	i	TRPC4 sel inh 2=50%*;TRPC4 spec=-30%*;HEK293 MPD ctr 2-1=-6.5%*;HEK293 MPD ctr-1=-410%*
COc1cc2c(cc1OC)-c1c(OC)c(OC)cc3ccnc(c13)C2=O	i	i	i	-7.9*	i	/	/	/	/	54%*	i	TRPC4 sel inh 2=63%*;TRPC4 spec=-26%*;HEK293 MPD ctr 2-1=-58%*;HEK293 MPD ctr-1=-426%*
Cc1cc(NCCCN(C)C)n2nc(-c3cccs3)cc2n1	i	i	12*	-8.2*	i	-349%*	82%*	-58%*	58%*	69%*	i
O=C(c1cccc(F)c1)N1CCN(S(=O)(=O)c2ccc(C(F)(F)F)cc2)CC1	14*	/	i	-12*	i	i	i	i	i	62%*	72%*
Cc1ccc(-n2ncc(C(=O)Nc3cc(Cl)cc(Cl)c3)c2C2CCNCC2)cc1C	i	i	i	-6.9*	i	/	/	/	/	i	i	TRPC4 sel inh 2=64%*;TRPC4 spec=-12%*;HEK293 MPD ctr 2-1=i;HEK293 MPD ctr-1=i
COc1ccc(-c2csc(NC(=O)C3CSC4(C)CCC(=O)N34)n2)c(OC)c1 (centres undefined)	i	i	i	i	i	/	/	/	/	/	/
Cc1nn(-c2cccc(Cl)c2)c2nc(-c3ccco3)cc(C(=O)O)c12	i	i	i	i	i	/	/	/	/	/	/
CC1=C(CC(=O)O)c2cc(F)ccc2/C1=C\c1ccc(S(C)=O)cc1 (centres undefined)	i	i	i	i	i	/	/	/	/	/	/
Cc1nc2c(C)cccc2c2c1COC2	i	i	i	-9.1*	i	/	/	/	/	61%*	i	TRPC4 sel inh 2=i;TRPC4 spec=-30%*;HEK293 MPD ctr 2-1=36%*;HEK293 MPD ctr-1=-434%*
CCc1ccc(C(=O)N2CCCN(C)CC2)s1	i	i	i	i	i	/	/	/	/	/	/
CCN1CCN(c2nc(-c3cccnc3)nc3ccccc23)CC1	i	i	i	-8.2*	i	-356%*	i	-58%*	62%*	58%*	i
COc1cc(Cl)c(C)cc1Nc1ncccn1	i	i	i	i	i	/	/	/	/	/	/
CCN(CC(=O)Nc1cc(Cl)ccc1C)C(=O)c1cc([N+](=O)[O-])ccc1N1CCOCC1	i	i	i	i	i	/	/	/	/	/	/
Cc1cccc(NC(=O)Cn2ccn(-c3ccc4c(c3)OCCO4)c(=O)c2=O)c1	i	i	i	i	i	/	/	/	/	/	/
O=C(NC1CC1)C1=C[C@@H](c2coc3ccccc3c2=O)C[C@@H](OCCCCO)O1	i	i	i	i	i	/	/	/	/	/	/
CCNc1c2c(nc3ccccc13)CC(C)(C)CC2=O	i	i	i	-7.8*	i	/	/	/	/	i	i	TRPC4 sel inh 2=65%*;TRPC4 spec=i;HEK293 MPD ctr 2-1=i;HEK293 MPD ctr-1=-138%*
CC1=C(C(=O)Nc2ccccc2C(=O)NCCCOC(C)C)SCCO1	i	i	i	i	i	/	/	/	/	/	/
